High-throughput results (PubChem)
Sampled rows, rich in hits. Any-hit rate of the full collection: about 27%.
Cav3 T inh = Cav3.2 calcium influx blockers – cell-based, Fluo-4 calcium fluorescence, FDSS, MLSMR library, primary screen. Voltage-dependent T-type calcium channel subunit alpha-1H (Homo sapiens), O95180. Cav3.2-expressing cells; stronger effect = lower value. B-score at 10 µM. 4% of 100,000 active. AID 449739, 2010;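 active means single-dose well whose peak fluorescence ratio is a statistical outlier from its plate by either plate-standardised score or position-corrected B-score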
Rev-RRE block = HIV-1 Rev-RRE binding inhibitors, primary screen, biochemical, FRET, protein-RNA interaction | P05866 | Rev peptide-RRE RNA binding | inhibition, % at 8 µM | 0.79% of 97,000 active;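 active means inhibition above the screen-wide mean plus 3 SD, cut at about 35% in these data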;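 further: 0% = median DMSO wells and 100% = median Neomycin B control wells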
Target sequence (P05866 whole entry, looked up): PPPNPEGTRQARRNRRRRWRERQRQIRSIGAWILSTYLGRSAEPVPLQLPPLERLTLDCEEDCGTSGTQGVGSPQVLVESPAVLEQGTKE
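System: Cy5-labelled duplex RRE RNA binding fluorescein-labelled HIV Rev peptide; Signal: fluorescein-to-Cy5 FRET, 480 nm excitation; Also added: labelled Rev peptide; Compound: one concentration, 8 µM nominal; Buffer or medium: HEPES pH 7.5 salt buffer with EDTA; Read-out: % inhibition of FRET ratio versus controls; Schedule: 5 min preincubation and 15 min binding, 25 °C.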
CYP2C19 activ = human CYP2C19 activators, primary screen, biochemical, luminescence; 96,000 tested, under 10 active; activation factor at 5 µM; recombinant CYP2C19, luciferin-H EGE luminescence; stronger effect = higher value; 0 = fully inhibited enzyme, 1 = untreated enzyme; Cytochrome P450 2C19 (Homo sapiens), P33261;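 active means activation factor of at least 2 at 5 µM in the primary screen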;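 further: 0 = wells with 2.5 mM tranylcypromine and 1 = vehicle-only wells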
CYP2C19 inh = blockers of cytochrome P450 2C19 activity – biochemical, luminescence, ADME assay, primary screen; CYP2C19 Supersomes, luciferin-H EGE luminescence, 30 min; P33261; 21% of 96,000 active; inhibition, % at 5 µM;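 active means CYP2C19 inhibition above a set limit at 5 µM in the primary screen, cut at about 50% in these data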;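 further: plate controls were negative control wells for no effect and 2.5 mM tranylcypromine positive control for full effect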
CYP2C9 inh = blockers of cytochrome P450 2C9 activity – biochemical, luminescence, ADME assay, primary screen; 20% of 96,000 active; P11712; CYP2C9 Supersomes, luciferin-H conversion; inhibition, % at 5 µM;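 active means blocking of liver enzyme CYP2C9 beyond about 50% at 5 µM, limit read from the data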
Target sequence (P11712 whole entry, looked up): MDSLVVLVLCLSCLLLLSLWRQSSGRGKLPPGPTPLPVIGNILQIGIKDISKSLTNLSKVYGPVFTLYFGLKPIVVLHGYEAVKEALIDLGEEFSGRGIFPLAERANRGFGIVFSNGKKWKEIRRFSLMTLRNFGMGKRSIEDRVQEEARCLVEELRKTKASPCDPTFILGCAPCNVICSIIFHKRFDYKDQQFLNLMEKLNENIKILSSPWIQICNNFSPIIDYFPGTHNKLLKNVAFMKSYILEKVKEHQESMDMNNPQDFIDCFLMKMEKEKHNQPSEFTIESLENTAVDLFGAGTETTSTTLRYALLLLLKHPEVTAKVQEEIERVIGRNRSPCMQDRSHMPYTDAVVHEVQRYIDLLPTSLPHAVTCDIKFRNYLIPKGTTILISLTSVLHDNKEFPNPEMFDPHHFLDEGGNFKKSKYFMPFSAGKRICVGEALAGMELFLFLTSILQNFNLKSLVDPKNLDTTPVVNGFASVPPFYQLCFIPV
CYP2C9 activ = human CYP2C9 activators, primary screen, biochemical, luminescence. Cytochrome P450 2C9 (Homo sapiens), P11712. recombinant CYP2C9, luciferin-H conversion; stronger effect = higher value; factor 1 = untreated enzyme, 0 = blocked. activation factor at 5 µM. 1.4% of 96,000 active. AID 1024, 2008;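 active means activation factor of 2 or more for CYP2C9 at a 5 µM dose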;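 further: 0 = sulfaphenazole-blocked wells and 1 = vehicle-only wells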
Starred values were filed as active, the others as inactive; . = no result shown.

SMILES	Cav3 T inh	Rev-RRE block	CYP2C19 activ	CYP2C19 inh	CYP2C9 inh	CYP2C9 activ
O=C(COC(=O)c1ccncc1)Nc1cc(Cl)ccc1Cl	0.0459	6.4	0.3	66.3*	90.2*	0.1
COC(=O)c1cc(C(C)=O)n2ccccc12	1.18	6.7	0.9	6.9	-22.9	1.2
CCOC(=O)c1[nH]c2ccc(Br)cc2c1NC(=O)CCN1CCCCC1	-1.76	8.3	0.9	9.2	19.2	0.8
CCc1[nH]nc2c1C(c1cccc(OC(=O)N3CCOCC3)c1)C(C#N)=C(N)O2 (stereo unspecified)	0.776	1.1	0.3	70.3*	37.4	0.6
Clc1ncn(C23CC4CC(CC(C4)C2)C3)n1	.	4.7	0.9	14.2	0.9	1
Cc1ccc2nc(C3CCN(C(=O)c4ccco4)CC3)[nH]c2c1	0.244	2.6	0.9	6.2	26.3	0.7
CC(C)c1[nH]nc2c1C(C(C)C)C(C#N)=C(N)O2 (stereo unspecified)	-0.168	3.8	0.4	58.7*	-10.7	1.1
O=C(Nc1ccc2c(c1)OCO2)N1CCN(C(=O)C2CCCO2)CC1 (stereo unspecified)	-0.0807	3.5	.	.	.	.
O=C(NCC1(c2ccccc2)CCOCC1)c1ccc(Br)o1	0.521	4.0	0.3	72.5*	37.6	0.6
COc1cccc(Nc2nc(-c3sc(NC(=O)CC(C)C)nc3C)cs2)c1	0.491	1.0	0.2	83.7*	85.6*	0.1
Cc1cc(O)c(C(C[N+](=O)[O-])c2ccc(Cl)cc2)c(=O)o1 (stereo unspecified)	0.463	7.2	0.5	47.0	83.7*	0.2
O=C(NCc1ccco1)C(c1ccco1)N(Cc1cccs1)C(=O)Cn1nnc2ccccc21 (stereo unspecified)	0.963	1.8	.	.	.	.
CC(C)n1c(N2CCN(CC(=O)Nc3ccc4c(c3)OCCO4)CC2)nc2ccccc21	-2.96	4.0	0.4	58.5*	26.1	0.7
Cc1cc(N2CCCC2)nc(SCC(=O)c2ccccc2)n1	-0.134	11.1	.	.	.	.
COc1cccc(-c2nc3n(n2)C(c2cccs2)C(C(=O)Nc2cccnc2)=C(C)N3)c1 (stereo unspecified)	-1.06	.	0.2	77.0*	98.7*	0
CC(C)N(CCNC(=O)c1cn(C)c2ccc(S(=O)(=O)N(C)C)cc2c1=O)Cc1ccccc1	1.16	12.6	0.9	10.6	51.4*	0.5
O=C(Nc1ccncc1)C1(c2ccccc2)CCCC1	1.33	1.6	0	100.0*	94.8*	0.1
CSCCC(C(=O)Nc1ccc2c(c1)OCO2)N1C(=O)c2ccccc2C1=O (stereo unspecified)	-0.218	-1.5	0.7	33.8	52.2*	0.5
CCOC(=O)C1CCN(S(=O)(=O)c2cccc(-c3cn4cccnc4n3)c2)CC1	0.186	11.4	1	4.2	-7.0	1.1
CCn1c(CCC(=O)Nc2cc(F)ccc2C)nc2cc(S(=O)(=O)N(C)C)ccc21	1.59	.	0.8	16.2	79.5*	0.2
N#CC(Nc1ccccc1)c1ccccc1OCc1ccccc1 (stereo unspecified)	-0.0641	7.3	0.1	85.6*	89.3*	0.1
c1ccc2c(Nc3nc4c(s3)CCCC4)cccc2c1	-2.47	1.6	1.1	-5.1	-11.0	1.1
Cc1ccccc1OCC(=O)Nn1c(COc2ccccc2)nc2ccccc2c1=O	-2.53	5.1	0.7	34.3	99.6*	0
CCCCN(C(=O)NC(=O)Nc1nc2ccc(OC)cc2s1)S(C)(=O)=O	1.51	3.9	1	3.3	15.6	0.8
CCn1c(CC(=O)Nc2ccc(C)c(Cl)c2)nnc1SCCOc1ccc(OC)cc1	-0.0409	8.6	0.9	11.6	17.1	0.8
SMILES	Cav3 T inh	Rev-RRE block	CYP2C19 activ	CYP2C19 inh	CYP2C9 inh	CYP2C9 activ
COc1ccc(-n2cnnc2SCC(=O)N(C)C2CCS(=O)(=O)C2)cc1 (stereo unspecified)	0.145	0.6	1.1	-6.5	-11.9	1.1
CCOC(=O)c1ccccc1NC(=O)CSc1nnc(Cc2cccn2C)n1-c1ccc(F)cc1	-5.47*	-3.6	0.8	24.2	56.8*	0.4
CC(NC(=O)CSc1nc2ccccc2c(=O)n1CCCO)c1ccccc1 (stereo unspecified)	-1.23	0.3	0.3	72.1*	89.8*	0.1
CCc1ccccc1N(C(=O)CCC(=O)Nc1cc(C)on1)C(C(=O)NC1CCCC1)c1ccco1 (stereo unspecified)	-2.3	.	0.3	74.7*	57.7*	0.4
O=C(NS(=O)(=O)c1ccccc1)c1ccccc1F	1.04	3.4	1.1	-7.9	14.1	0.9
Cc1ccc(-c2[nH]nc3c2C(c2ccc(OC(=O)N4CCOCC4)cc2)C(C#N)=C(N)O3)cc1 (stereo unspecified)	-1.26	3.2	0.6	39.8	36.0	0.6
Cc1ccc(C2N(c3ccc(F)cc3)C(=O)C3CCCN32)cc1 (stereo unspecified)	-0.0334	6.8	0.5	50.1*	31.8	0.7
COC(=O)c1c(NC(=O)c2c(C)noc2C)sc2c1CCCCCC2	0.378	12.1	1	0.0	16.7	0.8
CN(C)S(=O)(=O)c1cccc(NC(=O)COC(=O)CCc2nc3ccccc3s2)c1	-0.403	3.2	1	-0.2	-88.7	1.9
CCOCCCn1c(SCC(=O)Nc2ccc(C(N)=O)cc2)nc2ccccc2c1=O	.	0.0	0.4	55.7*	17.6	0.8
COc1ccc(OC)c(C(=O)CSc2nnc(Cc3cccs3)n2CCc2ccccc2)c1	-1.45	5.2	0.4	55.2*	36.9	0.6
O=S(=O)(/C=C/c1ccccc1)Oc1ccccc1	0.0163	1.9	0.2	78.6*	-7.0	1.1
C=CCN1C(=O)C(O)(CC(=O)c2ccco2)c2cc(Br)ccc21 (stereo unspecified)	1.27	.	.	.	.	.
Cc1cc(NC(=O)CSc2nnc(C3CC3)n2Cc2ccccc2)no1	1.72	1.6	0.7	31.0	39.6	0.6
C=C(C)Cn1c(SCC)nc2ccccc2c1=O	-3.83	8.0	0.1	87.5*	34.8	0.7
O=C(COC(=O)c1cccs1)NCCN1C(=O)CSC1=O	0.0598	6.8	0.4	62.9*	-32.1	1.3
Nc1nc(N)c2sc3nc4c(cc3c2n1)CCC4	0.771	4.2	0.9	11.9	-0.1	1
CCc1ccccc1N1CSC2=C(C#N)C(c3ccccc3F)CC(=O)N2C1 (stereo unspecified)	-1.37	9.5	0.2	81.9*	93.7*	0.1
CCOCCCN1CN(S(=O)(=O)c2ccc(Cl)cc2)c2nc3ccccc3nc21	-0.906	9.7	0.5	54.5*	80.9*	0.2
Cc1ccc(N(C(=O)c2ccncc2)C2C=CS(=O)(=O)C2)cc1 (stereo unspecified)	0.718	8.6	1.1	-8.4	-9.3	1.1
COc1ccc(NC(=O)CSc2nnc(-c3ccccc3C)n2C)cc1	-0.0945	-2.5	0.8	19.3	20.5	0.8
COC(=O)c1cccc(NC(=O)CSc2nnc(C)n2Cc2ccccc2)c1	-0.735	.	0.3	69.8*	89.3*	0.1
Cc1cc(N=Cc2cc(Cl)ccc2O)no1	0.29	4.7	1	2.8	-0.5	1
